Columns and labels:
[1] = target: T1, Amine oxidase [flavin-containing] A (Homo sapiens, UniProt P21397); test: Inhibition of recombinant human MAOA expressed in baculovirus infected BTI insect cells using p-tyramine as substrate preincubated for 30 mins followed by substrate addition and measured over 45 mins by horseradish peroxidase-Amplex Red-coupled fluorometric assay
T1 sequence (P21397 whole entry): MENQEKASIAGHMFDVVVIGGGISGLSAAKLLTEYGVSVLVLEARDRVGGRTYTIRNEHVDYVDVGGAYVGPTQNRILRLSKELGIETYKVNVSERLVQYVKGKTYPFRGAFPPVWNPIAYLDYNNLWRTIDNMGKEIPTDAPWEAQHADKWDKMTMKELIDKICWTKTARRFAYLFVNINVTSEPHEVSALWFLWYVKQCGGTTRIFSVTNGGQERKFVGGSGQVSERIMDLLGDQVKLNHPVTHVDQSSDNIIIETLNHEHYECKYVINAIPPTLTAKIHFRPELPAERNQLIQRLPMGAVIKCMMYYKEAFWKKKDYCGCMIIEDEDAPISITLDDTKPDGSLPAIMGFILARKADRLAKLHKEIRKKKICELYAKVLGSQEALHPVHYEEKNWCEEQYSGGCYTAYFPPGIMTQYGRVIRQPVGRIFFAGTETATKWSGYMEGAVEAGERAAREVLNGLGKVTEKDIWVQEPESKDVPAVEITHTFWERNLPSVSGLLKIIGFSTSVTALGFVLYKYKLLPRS
Summary of the method: (§1)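 Human recombinant MAO-A or MAO-B enzyme. Activity detected fluorometrically with the Amplex Red monoamine oxidase assay.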

Adenosine receptor A2b = target: T2, Adenosine receptor A2b (Homo sapiens, UniProt P29275); test: Displacement of [3H]PSB603 from recombinant human adenosine A2b receptor expressed in HEK293 cells; type: cell-based
T2 sequence (P29275 whole entry): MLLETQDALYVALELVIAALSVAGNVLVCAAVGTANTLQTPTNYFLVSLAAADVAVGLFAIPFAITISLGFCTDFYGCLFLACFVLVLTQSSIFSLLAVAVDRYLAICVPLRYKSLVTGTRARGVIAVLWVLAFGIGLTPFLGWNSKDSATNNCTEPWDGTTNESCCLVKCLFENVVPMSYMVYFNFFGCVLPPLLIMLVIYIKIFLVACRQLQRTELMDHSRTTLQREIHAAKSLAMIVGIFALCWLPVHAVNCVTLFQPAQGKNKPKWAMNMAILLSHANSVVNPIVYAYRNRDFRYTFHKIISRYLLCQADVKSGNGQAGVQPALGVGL

Adenosine receptor A1 = target: T3, Adenosine receptor A1 (Rattus norvegicus, UniProt P25099); test: Displacement of [3H]CCPA from adenosine A1 receptor in rat brain cortical membranes; type: cell membranes
T3 sequence (P25099 whole entry): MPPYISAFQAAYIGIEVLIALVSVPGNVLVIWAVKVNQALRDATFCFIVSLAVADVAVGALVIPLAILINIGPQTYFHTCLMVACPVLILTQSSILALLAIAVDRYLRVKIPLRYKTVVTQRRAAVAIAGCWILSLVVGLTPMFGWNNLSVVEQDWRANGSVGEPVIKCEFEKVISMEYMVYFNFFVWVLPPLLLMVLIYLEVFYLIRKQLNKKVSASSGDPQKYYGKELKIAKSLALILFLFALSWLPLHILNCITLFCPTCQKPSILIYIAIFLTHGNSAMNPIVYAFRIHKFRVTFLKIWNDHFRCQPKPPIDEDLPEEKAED

HepG2 = test: Hepatotoxicity against human HepG2 cells assessed as reduction in cell viability at 100 uM measured after 72 hrs by CellTiter96 Aqueous non-radioactive cell proliferation assay; type: toxicity, cell-based; conditions: hepg2, 72 h
Summary of the method: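 HepG2 cells seeded at 1.5×10^4 cells/well in MEM with 4.5 g/L glucose and 10% FBS, grown 24 h at 37 °C, 5% CO2. Compounds diluted in the same medium and applied for 72 h. CellTiter 96 AQueous reagent then added for 2 h, absorbance read at 490 nm. One-way ANOVA with Bonferroni post test.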

[2] = target: T4, Amine oxidase [flavin-containing] B (Homo sapiens, UniProt P27338); test: Inhibition of recombinant human MAOB expressed in baculovirus infected BTI insect cells using p-tyramine as substrate preincubated for 30 mins followed by substrate addition and measured over 45 mins by horseradish peroxidase-Amplex Red-coupled fluorometric assay; summary of the method: as §1
T4 sequence (P27338 whole entry): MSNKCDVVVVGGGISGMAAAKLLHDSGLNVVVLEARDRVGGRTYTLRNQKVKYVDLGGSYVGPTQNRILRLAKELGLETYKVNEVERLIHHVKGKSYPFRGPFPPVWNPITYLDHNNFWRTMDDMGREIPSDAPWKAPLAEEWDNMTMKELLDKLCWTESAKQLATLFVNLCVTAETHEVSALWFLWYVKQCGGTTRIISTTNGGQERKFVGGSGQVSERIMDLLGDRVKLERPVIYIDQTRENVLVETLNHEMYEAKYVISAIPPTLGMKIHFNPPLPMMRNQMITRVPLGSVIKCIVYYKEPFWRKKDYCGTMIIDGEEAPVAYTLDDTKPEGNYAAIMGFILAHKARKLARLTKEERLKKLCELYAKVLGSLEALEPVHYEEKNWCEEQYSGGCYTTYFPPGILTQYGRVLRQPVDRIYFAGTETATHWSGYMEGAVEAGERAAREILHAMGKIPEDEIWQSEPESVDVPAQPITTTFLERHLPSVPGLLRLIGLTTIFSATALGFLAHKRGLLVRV

[3] = target: T1, Amine oxidase [flavin-containing] A; test: Inhibition of recombinant human MAOA expressed in baculovirus infected BTI insect cells at 1 to 100 uM using p-tyramine as substrate preincubated for 30 mins followed by substrate addition and measured over 45 mins by horseradish peroxidase-Amplex Red-coupled fluorometric assay relative to control; conditions: 0.75 h; summary of the method: as §1
Adenosine receptor A3 = target: T5, Adenosine receptor A3 (Homo sapiens, UniProt P0DMS8); test: Displacement of [3H]PSB11 from recombinant human adenosine A3 receptor expressed in CHO cells; type: cell-based
T5 sequence (P0DMS8 whole entry): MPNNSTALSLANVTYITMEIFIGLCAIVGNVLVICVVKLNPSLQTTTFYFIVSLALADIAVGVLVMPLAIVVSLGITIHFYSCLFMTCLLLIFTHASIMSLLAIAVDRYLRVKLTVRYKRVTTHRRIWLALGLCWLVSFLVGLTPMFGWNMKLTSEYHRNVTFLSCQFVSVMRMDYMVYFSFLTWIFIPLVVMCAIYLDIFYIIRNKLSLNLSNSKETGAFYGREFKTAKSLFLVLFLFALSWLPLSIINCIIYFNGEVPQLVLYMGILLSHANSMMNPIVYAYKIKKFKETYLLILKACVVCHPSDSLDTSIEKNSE

Adenosine receptor A2a = Adenosine receptor A2a (Homo sapiens, UniProt P29274); test: Displacement of [3H]MSX2 from recombinant human adenosine A2a receptor expressed in HEK293 cells; type: cell-based
Adenosine receptor A2a, sequence (P29274 whole entry): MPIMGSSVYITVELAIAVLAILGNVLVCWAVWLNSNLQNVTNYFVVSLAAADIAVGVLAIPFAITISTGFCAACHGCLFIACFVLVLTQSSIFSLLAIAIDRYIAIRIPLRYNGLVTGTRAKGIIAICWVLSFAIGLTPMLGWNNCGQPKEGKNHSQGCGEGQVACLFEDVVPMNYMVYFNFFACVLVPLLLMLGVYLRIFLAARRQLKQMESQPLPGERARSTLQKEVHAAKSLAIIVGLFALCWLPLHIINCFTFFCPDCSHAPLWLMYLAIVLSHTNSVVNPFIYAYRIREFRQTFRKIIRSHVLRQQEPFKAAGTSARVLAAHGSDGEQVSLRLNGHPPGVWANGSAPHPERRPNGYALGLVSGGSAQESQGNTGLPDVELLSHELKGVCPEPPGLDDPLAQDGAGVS

[4] = Antioxidant activity assessed as increase in total ferric ion reducing activity at 1000 uM using FeCl3.6H2O and TPTZ incubated for 10 mins under dark condition by FRAP assay relative to control; type: functional; set-up: scale not given: the % may be the effect or the level left
Summary of the method: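 FRAP reagent made by mixing 10 parts 300 mM acetate buffer pH 3.6, 1 part 10 mM TPTZ in 40 mM HCl and 1 part 20 mM FeCl3·6H2O. Reagent mixed with compound solution, 10 min at room temperature in the dark. Ferrous-TPTZ complex read at 593 nm. Result is absorbance increase versus solvent sample. FeSO4·7H2O standard curve, 37.5–1200 μM.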

Brain = test: Antioxidant activity in rat brain homogenate assessed as inhibition of FeCl2/ascorbic acid-induced lipid peroxidation by measuring reduction in TBARS level at 1000 uM preincubated for 5 mins followed by FeCl2/ascorbic acid addition and measured after 30 mins relative to control; type: functional, tissue-based; set-up: scale not given: the % may be the effect or the level left
Summary of the method: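 Rat brain homogenate in 0.9% saline, 10 mg tissue/ml, preincubated 5 min at 37 °C with compound or vehicle. Peroxidation started with 0.5 mM FeCl2 plus 2 mM ascorbic acid (added-solution concentrations). After 30 min, stopped with 0.2% BHT. Thiobarbituric acid reagent added, heated 15 min in boiling water, TBARS extracted into n-butanol and read at 532 nm. Carvedilol as reference.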

[5] = target: Adenosine receptor A1 (Rattus norvegicus) (UniProt P25099); test: Displacement of [3H]CCPA from rat adenosine A1 receptor

IC50 [1]	Ki (Adenosine receptor A2b)	Ki (Adenosine receptor A1)	IC50 [2]	inhibition (INH) [3]	Ki (Adenosine receptor A3)	Ki (Adenosine receptor A2a)	Ki [5]	SMILES	Activity (HepG2)	Activity [4]	Activity (Brain)
> 100 µM	> 1 µM	1.55 µM	0.57 µM	10%	> 1 µM	0.189 µM	–	Cn1c(=O)c2c(nc3n2CCCN3Cc2c(F)cccc2Cl)n(C)c1=O	Toxic	–	–
> 1 µM	> 1 µM	2.32 µM	0.15 µM	1%	> 1 µM	1.61 µM	–	Cn1c(=O)c2c(nc3n2CCCN3Cc2ccccc2Br)n(C)c1=O	Toxic	3.4%	29.5%
–	–	–	–	–	–	–	–	COc1ccccc1OCCNCC(O)COc1cccc2[nH]c3ccccc3c12 (stereo not given)	–	–	44.8%
–	–	–	–	–	–	–	0.802 to 1.12 µM	Cn1c(=O)c2c(nc3n2CCCN3Cc2cccc(Cl)c2)n(C)c1=O	–	–	–
